The source made the active and inactive calls. No cut-off for these calls is given here.
Assays:
[1] = tested on: HCT-116; assay: Cytotoxicity against human HCT116 cells by MTT assay; type: functional, cell-based
Method in brief: (§1)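 HCT-116 cells grown in McCoy's 5A with 10% heat-inactivated FCS and penicillin/streptomycin at 37 °C, 5% CO2. Conventional MTT assay, run in triplicate at 5 or 6 concentrations spanning 0 to 0.035 mg/mL. Repeated until deviation fell within 5%.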

[2] = target: T1, Macrophage migration inhibitory factor (Homo sapiens) (UniProt P14174); assay: Inhibition of human MIF-mediated AKT phosphorylation expressed in mouse NIH/3T3 cells after 30 mins by Western blotting analysis; type: cell-based; details: NIH3T3
T1 sequence (whole entry): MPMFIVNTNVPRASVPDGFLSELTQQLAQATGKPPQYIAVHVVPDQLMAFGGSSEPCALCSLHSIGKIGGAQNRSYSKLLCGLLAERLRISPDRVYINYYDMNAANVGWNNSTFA
Method in brief: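 NIH/3T3 cells grown 24 h in DMEM with 10% FCS in 12-well plates, then serum-starved 24 h. Treated 30 min with hMIF (1 μg) plus DMSO or plus compound (0.1 μg) in 100 μL medium. Lysates blotted for p-Akt Ser473, total Akt and GAPDH. p-Akt/Akt ratio normalized to GAPDH, with untreated cells set to 1. Three independent experiments.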

[3] = tested on: HCT-116; assay: Growth inhibition of human HCT116 cells; type: functional; method in brief: as §1
[4] = target: T1, Macrophage migration inhibitory factor (Homo sapiens); assay: Inhibition of human recombinant MIF tautomerase activity expressed in Escherichia coli BL21(DE3) at 100 uM in presence of dopachrome
Method in brief: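 Dopachrome made from 0.24 mM DOPA plus 0.48 mM NaIO4 in 25 mM potassium phosphate pH 7.2, 5 min at rt. Added 1:1 to wells holding 10 μM purified recombinant hMIF premixed with 100 μM compound. Kinetics followed immediately at 485 nm. Controls: buffer, compound alone, hMIF alone.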

[5] = target: T1, Macrophage migration inhibitory factor (Homo sapiens); assay: Inhibition of human recombinant Alexa 488-labeled MIF expressed in Escherichia coli BL21(DE3) assessed as inhibition of uptake into human HCT116 cells at 30 uM after 2 hrs by inverted confocal microscopic analysis; details: HCT-116
Method in brief: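 Recombinant hMIF labeled with Alexa Fluor 488 (~0.3 dye per protein) in NaHCO3 pH 8.3. HCT-116 cells given 1.5 μM Alexa-hMIF premixed with 30 μM compound for 2 h at 37 °C, then washed and fixed with formaldehyde/glutaraldehyde. Two-color confocal imaging: 375 nm excitation with 448 nm emission, and 488 nm excitation with 524 nm emission.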

[6] = Cytotoxicity against human NCI60 cells by MTT assay; type: functional
[7] = target: T2, Macrophage migration inhibitory factor (Homo sapiens, UniProt P14174); assay: Binding affinity to human recombinant MIF expressed in Escherichia coli BL21(DE3) by isothermal titration calorimetric assay
T2 sequence (P14174 whole entry): T1 sequence (whole entry)
Method in brief: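 Recombinant hMIF from E. coli BL-21(DE3) (pET-11b), purified by SP/Q flow-through, dialyzed in 50 mM potassium phosphate pH 7.4. ITC at 30 °C: 1.25 mM hMIF titrated from syringe into 1.5 mL of 0.5 mM ligand in the same buffer with 2% DMSO. Buffer-only titration used as control. Kd fitted with a sigmoid function over multiple analyses.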

[8] = target: T1, Macrophage migration inhibitory factor (Homo sapiens); assay: Binding affinity to MIF in human HCT116 whole cell lysates by Western blotting analysis; details: HCT-116
Method in brief: (§2)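 Affinity capture with immunoaffinity-fluorescent (IAF)-tagged probe. Live-cell route: HCT116 cells incubated 4 h at 37 °C with 15 μg probe in 15 mL media, then lysed (D-PBS, 5 mM EDTA, 1% NP-40, protease inhibitors). Whole-lysate route: probe added after lysis. Lysate immunoprecipitated on anti-IAF mAb resin 4 h at 4 °C. Elution with 0.1 M glycine-HCl pH 2.5, then NuPAGE and blotting with anti-hMIF mAb.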

[9] = Drug uptake in human HCT116 cell membrane at 10 uM after 1 hr by inverted confocal microscopic analysis; type: ADME, cell-based; details: hct-116, 1 h
Method in brief: (§3)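 Live HCT116 cells in McCoy's 5A with 10% FCS, 37 °C, 5% CO2. Compound added as 10× stock in media, final DMSO under 0.5%. Time-lapse imaging over 24 h at 10–15 min intervals, then spinning-disk confocal at selected times (1, 6, 24 h) with IAF tag excitation 360 nm and emission 470 nm. Lysosomes counterstained with LysoTracker Red after fixation in formaldehyde/glutaraldehyde.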

[10] = tested on: HCT-116; assay: Cytotoxicity against human HCT116 cells assessed as compaction of chromatin at 10 uM after 24 hrs by inverted confocal microscopic analysis; type: cell-based; details: hct-116, 24 h; method in brief: as §3
[11] = Drug uptake in human HCT116 cell cytoplasm at 10 uM after 1 hr by inverted confocal microscopic analysis; type: ADME, cell-based; details: hct-116, 1 h; method in brief: as §3
[12] = Cellular uptake in human HCT116 cells assessed as lysosomal localization at 10 uM after 6 to 12 hrs by inverted confocal microscopic analysis; type: ADME, cell-based, Lysosome; details: hct-116, 10 µM; method in brief: as §3
[13] = target: T1, Macrophage migration inhibitory factor (Homo sapiens); assay: Binding affinity to MIF in human HCT116 live cell lysates by Western blotting analysis; details: HCT-116; method in brief: as §2
[14] = tested on: HCT-116; assay: Cellular uptake in human HCT116 cells assessed as increase in blue fluorescence at 10 uM after 1 hr by inverted confocal microscopic analysis; type: ADME, cell-based; details: hct-116, 1 h; method in brief: as §3
[15] = target: T1, Macrophage migration inhibitory factor (Homo sapiens); assay: Binding affinity to human recombinant MIF expressed in Escherichia coli BL21(DE3) lysates by Western blotting analysis
Method in brief: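 E. coli BL21(DE3) lysate expressing recombinant hMIF (pET-11b, 0.4 mM IPTG, 4 h), 1–2 mg net protein. Immunoprecipitated with 1 μg IAF-tagged probe on anti-IAF mAb resin, 4 h at 4 °C. Glycine-HCl pH 2.5 elution. Blot probed with mouse anti-hMIF monoclonal and AP-conjugated secondary, BCIP/NBT development.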

[16] = tested on: HCT-116; assay: Cytotoxicity against human HCT116 cells assessed as membrane blebbing at 10 uM after 24 hrs by inverted confocal microscopic analysis; type: cell-based; details: hct-116, 24 h; method in brief: as §3
[17] = read-out: LC50 (the source's name)

Row | SMILES | IC50 [1] | inhibition [2] | GI50 [3] | TGI [3] | CC50 [3, 17] | inhibition [4] | inhibition [5] | GI50 [6] | TGI [6] | CC50 [6, 17] | Kd [7] | Activity [8] | Drug uptake [9] | Activity [10] | Drug uptake [11] | Drug uptake [12] | Activity [13] | Drug uptake [14] | Activity [15] | Activity [16]
1 | CC1=C[C@]2(C)/C=C(C)/C=C/C[C@@H](OC(=O)CCn3cc(CNC(=O)Cc4cc(=O)oc5cc(N(C)C)ccc45)nn3)/C=C3C=C/C(=C4\C(=O)O[C@]2(C[C@@H]1C)C4=O)OC/3 | 21.2 µM |  |  |  |  |  |  |  |  |  |  |  |  |  |  |  |  |  |  | 
2 | CC1=C[C@]2(C)/C=C(C)/C=C/C[C@@H](O)/C=C3C=C/C(=C4\C(=O)O[C@]2(C[C@@H]1C)C4=O)OC/3 | 36 µM | Active | 0.79 µM | 5.01 µM | 100 µM | inactive | Active | 2.16 µM | 8.81 µM | 33.2 µM | 35.9 µM |  |  |  |  |  |  |  |  | 
3 | CC1=C[C@]2(C)/C=C(C)/C=C/C[C@@H](OC(=O)CCC(=O)NCCCCCCNC(=O)Cc3cc(=O)oc4cc(N(C)C)ccc34)/C=C3C=C/C(=C4\C(=O)O[C@]2(C[C@@H]1C)C4=O)OC/3 | 6 µM |  |  |  |  | inactive |  |  |  |  |  | Active | Active | Toxic | Active | Active | Active | Active | Active | Toxic

Source: ChEMBL document CHEMBL2375282, “Spirohexenolide A targets human macrophage migration inhibitory factor (hMIF)” (J Nat Prod, 2013)
